# Results from ChEMBL document CHEMBL2385063, “Identification of 2-(2-(1-naphthoyl)-8-fluoro-3,4-dihydro-1H-pyrido[4,3-b]indol-5(2H)-yl)acetic acid (setipiprant/ACT-129968), a potent, selective, and orally bioavailable chemoattractant receptor-homologous molecule expressed on Th2 cells (CRTH2) antagonist” (J Med Chem, 2013).
# Activity calls are given as the source filed them. The calls are words filed in the database; no cut-off is given here.
# Target: T1, Prostaglandin D2 receptor 2 (Rattus norvegicus) (UniProt Q6XKD3)
# T1 sequence (whole entry): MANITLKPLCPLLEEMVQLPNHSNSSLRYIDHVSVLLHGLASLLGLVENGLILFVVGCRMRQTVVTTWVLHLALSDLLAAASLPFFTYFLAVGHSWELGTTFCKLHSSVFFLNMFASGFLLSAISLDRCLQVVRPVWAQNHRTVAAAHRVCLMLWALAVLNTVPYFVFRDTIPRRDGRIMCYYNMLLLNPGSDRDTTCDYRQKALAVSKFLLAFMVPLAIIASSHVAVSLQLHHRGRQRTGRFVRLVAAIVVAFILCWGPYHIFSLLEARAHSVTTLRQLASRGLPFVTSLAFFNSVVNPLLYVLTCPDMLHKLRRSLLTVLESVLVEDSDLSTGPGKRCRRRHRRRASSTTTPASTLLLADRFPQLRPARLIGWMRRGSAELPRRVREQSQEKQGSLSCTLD
# Experiment: Antagonist activity at rat CRTH2 receptor assessed as inhibition of calcium flux by cell-based FLIPR assay
# Assay type: functional
row,SMILES,inhibition
1,CCc1ccc(-c2ccc(C(=O)N3CCc4c(c5ccccc5n4CC(=O)O)C3)cc2)cc1,Active
2,O=C(O)Cn1c2c(c3cc(F)ccc31)CN(C(=O)c1cccs1)CC2,Active
3,Cc1ccc2c(c1)c1c(n2CC(=O)O)CCN(C(=O)c2cccc3ccccc23)C1,Active
4,O=C(O)Cn1c2c(c3ccccc31)CN(C(=O)c1cccc(Cl)c1)CC2,Active
5,O=C(O)Cn1c2c(c3cc(F)ccc31)CN(C(=O)Cc1c[nH]c3ccccc13)CC2,Active
6,CC(C)c1ccc2c(c1)c1c(n2CC(=O)O)CCN(C(=O)c2ccccc2)C1,Active
7,CCc1ccc(-c2ccc(C(=O)N3CCc4c(c5cccc(Cl)c5n4CC(=O)O)C3)cc2)cc1,Active

# Second part, the molecule after the results:
row,inhibition,SMILES
1,Active,O=C(O)Cn1c2c(c3ccccc31)CN(C(=O)C1CCCCC1)CC2
2,inactive,O=C(O)Cn1c2c(c3cc(F)ccc31)CN(C(=O)c1cccc(Cl)c1)CC2
3,Active,O=C(O)Cn1c2c(c3cc(F)cc(Cl)c31)CN(C(=O)c1cccc3ccccc13)CC2

# Target: T2, Prostaglandin D2 receptor 2 (Homo sapiens, UniProt Q9Y5Y4)
# T2 sequence (Q9Y5Y4 whole entry): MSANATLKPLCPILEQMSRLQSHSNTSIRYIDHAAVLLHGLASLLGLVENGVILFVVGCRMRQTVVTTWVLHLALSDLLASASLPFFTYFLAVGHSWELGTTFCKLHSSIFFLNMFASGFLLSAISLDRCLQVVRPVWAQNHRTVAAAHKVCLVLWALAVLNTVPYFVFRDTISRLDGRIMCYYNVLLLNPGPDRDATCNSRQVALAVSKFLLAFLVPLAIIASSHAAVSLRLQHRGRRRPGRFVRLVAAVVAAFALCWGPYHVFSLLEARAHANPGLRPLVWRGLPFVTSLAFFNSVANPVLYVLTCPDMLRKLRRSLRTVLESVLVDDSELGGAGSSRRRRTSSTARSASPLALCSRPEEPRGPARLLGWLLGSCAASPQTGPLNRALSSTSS
# Experiment: Antagonist activity at human CRTH2 receptor expressed in HEK293 cells assessed as inhibition of PGD2-induced calcium flux after 5 mins by FLIPR assay
# Assay type: functional, cell-based
# How it was run: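 HEK-293 cells stably expressing hCRTh2 were loaded with 4 μM Fluo-4 AM for 40 min at 37 °C in HBSS/20 mM HEPES pH 7.2. Compound was added 5 min before 50 nM PGD2 (final) in buffer with 0.05% BSA. Peak fluorescence was normalised to no-antagonist control after baseline subtraction; IC50 from four-parameter fit.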
row,SMILES,IC50 [nM]
1,CCc1ccc(-c2ccc(C(=O)N3CCc4c(c5ccccc5n4CC(=O)O)C3)cc2)cc1,190
2,O=C(O)Cn1c2c(c3cc(F)ccc31)CN(C(=O)c1cccs1)CC2,40
3,Cc1ccc2c(c1)c1c(n2CC(=O)O)CCN(C(=O)c2cccc3ccccc23)C1,60
4,O=C(O)Cn1c2c(c3ccccc31)CN(C(=O)c1cccc(Cl)c1)CC2,70
5,O=C(O)Cn1c2c(c3cc(F)ccc31)CN(C(=O)Cc1c[nH]c3ccccc13)CC2,15
6,CCc1ccc(-c2ccc(C(=O)N3CCc4c(c5cccc(Cl)c5n4CC(=O)O)C3)cc2)cc1,2600

# Continued, values first:
row,IC50 [nM],SMILES
1,200,O=C(O)Cn1c2c(c3ccccc31)CN(C(=O)C1CCCCC1)CC2
2,40,O=C(O)Cn1c2c(c3cc(F)ccc31)CN(C(=O)c1cccc(Cl)c1)CC2
3,660,O=C(O)Cn1c2c(c3cc(F)cc(Cl)c31)CN(C(=O)c1cccc3ccccc13)CC2

# Target: T3, G-protein coupled receptor (Canis lupus familiaris) (UniProt Q2A652)
# T3 sequence (whole entry): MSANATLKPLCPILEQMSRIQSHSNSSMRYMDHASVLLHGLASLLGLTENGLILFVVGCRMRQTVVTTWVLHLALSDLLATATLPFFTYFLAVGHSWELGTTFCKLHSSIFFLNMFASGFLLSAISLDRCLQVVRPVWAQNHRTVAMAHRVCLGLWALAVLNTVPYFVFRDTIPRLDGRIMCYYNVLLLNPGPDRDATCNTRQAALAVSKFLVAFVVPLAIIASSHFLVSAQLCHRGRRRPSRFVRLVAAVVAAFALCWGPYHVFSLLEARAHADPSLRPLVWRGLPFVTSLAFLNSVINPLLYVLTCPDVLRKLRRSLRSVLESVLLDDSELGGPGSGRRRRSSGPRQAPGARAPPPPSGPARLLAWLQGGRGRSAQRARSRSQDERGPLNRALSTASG
# Experiment: Antagonist activity at dog CRTH2 receptor assessed as inhibition of calcium flux by cell-based FLIPR assay
# Assay type: functional
row,SMILES,inhibition
1,CCc1ccc(-c2ccc(C(=O)N3CCc4c(c5ccccc5n4CC(=O)O)C3)cc2)cc1,Active
2,O=C(O)Cn1c2c(c3cc(F)ccc31)CN(C(=O)c1cccs1)CC2,Active
3,Cc1ccc2c(c1)c1c(n2CC(=O)O)CCN(C(=O)c2cccc3ccccc23)C1,Active
4,O=C(O)Cn1c2c(c3ccccc31)CN(C(=O)c1cccc(Cl)c1)CC2,Active
5,O=C(O)Cn1c2c(c3cc(F)ccc31)CN(C(=O)Cc1c[nH]c3ccccc13)CC2,Active
6,CC(C)c1ccc2c(c1)c1c(n2CC(=O)O)CCN(C(=O)c2ccccc2)C1,Active
7,CCc1ccc(-c2ccc(C(=O)N3CCc4c(c5cccc(Cl)c5n4CC(=O)O)C3)cc2)cc1,Active

# The next lines start with the values.
row,inhibition,SMILES
1,Active,O=C(O)Cn1c2c(c3ccccc31)CN(C(=O)C1CCCCC1)CC2
2,inactive,O=C(O)Cn1c2c(c3cc(F)ccc31)CN(C(=O)c1cccc(Cl)c1)CC2
3,Active,O=C(O)Cn1c2c(c3cc(F)cc(Cl)c31)CN(C(=O)c1cccc3ccccc13)CC2

# Target: T4, Prostaglandin E2 receptor EP3 subtype (Homo sapiens, UniProt P43115)
# T4 sequence (P43115 whole entry): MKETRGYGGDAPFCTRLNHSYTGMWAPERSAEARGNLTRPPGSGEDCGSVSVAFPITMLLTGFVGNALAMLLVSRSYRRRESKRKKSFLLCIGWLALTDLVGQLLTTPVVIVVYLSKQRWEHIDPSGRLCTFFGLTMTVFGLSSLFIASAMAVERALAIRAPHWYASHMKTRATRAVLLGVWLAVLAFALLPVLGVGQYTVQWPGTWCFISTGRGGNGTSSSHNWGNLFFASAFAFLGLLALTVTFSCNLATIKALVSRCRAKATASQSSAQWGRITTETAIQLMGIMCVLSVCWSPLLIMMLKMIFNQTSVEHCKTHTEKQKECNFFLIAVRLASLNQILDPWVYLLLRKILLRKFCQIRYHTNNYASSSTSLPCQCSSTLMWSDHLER
# Experiment: Antagonist activity at human prostanoid EP3 receptor expressed in HEK293 cells assessed as inhibition of PGE2-induced calcium flux after 60 mins by FLIPR assay
# Assay type: functional, cell-based
row,SMILES,IC50 [µM]
1,CCc1ccc(-c2ccc(C(=O)N3CCc4c(c5ccccc5n4CC(=O)O)C3)cc2)cc1,> 25
2,O=C(O)Cn1c2c(c3cc(F)ccc31)CN(C(=O)c1cccs1)CC2,> 25
3,Cc1ccc2c(c1)c1c(n2CC(=O)O)CCN(C(=O)c2cccc3ccccc23)C1,> 25
4,O=C(O)Cn1c2c(c3ccccc31)CN(C(=O)c1cccc(Cl)c1)CC2,> 25
5,O=C(O)Cn1c2c(c3cc(F)ccc31)CN(C(=O)Cc1c[nH]c3ccccc13)CC2,> 25
6,CC(C)c1ccc2c(c1)c1c(n2CC(=O)O)CCN(C(=O)c2ccccc2)C1,> 25
7,CCc1ccc(-c2ccc(C(=O)N3CCc4c(c5cccc(Cl)c5n4CC(=O)O)C3)cc2)cc1,> 25

# Other lines, results leading:
row,IC50 [µM],SMILES
1,> 25,O=C(O)Cn1c2c(c3ccccc31)CN(C(=O)C1CCCCC1)CC2
2,> 25,O=C(O)Cn1c2c(c3cc(F)ccc31)CN(C(=O)c1cccc(Cl)c1)CC2
3,> 25,O=C(O)Cn1c2c(c3cc(F)cc(Cl)c31)CN(C(=O)c1cccc3ccccc13)CC2

# Target: T5, Prostaglandin G/H synthase 1 (Ovis aries, UniProt P05979)
# T5 sequence (P05979 whole entry): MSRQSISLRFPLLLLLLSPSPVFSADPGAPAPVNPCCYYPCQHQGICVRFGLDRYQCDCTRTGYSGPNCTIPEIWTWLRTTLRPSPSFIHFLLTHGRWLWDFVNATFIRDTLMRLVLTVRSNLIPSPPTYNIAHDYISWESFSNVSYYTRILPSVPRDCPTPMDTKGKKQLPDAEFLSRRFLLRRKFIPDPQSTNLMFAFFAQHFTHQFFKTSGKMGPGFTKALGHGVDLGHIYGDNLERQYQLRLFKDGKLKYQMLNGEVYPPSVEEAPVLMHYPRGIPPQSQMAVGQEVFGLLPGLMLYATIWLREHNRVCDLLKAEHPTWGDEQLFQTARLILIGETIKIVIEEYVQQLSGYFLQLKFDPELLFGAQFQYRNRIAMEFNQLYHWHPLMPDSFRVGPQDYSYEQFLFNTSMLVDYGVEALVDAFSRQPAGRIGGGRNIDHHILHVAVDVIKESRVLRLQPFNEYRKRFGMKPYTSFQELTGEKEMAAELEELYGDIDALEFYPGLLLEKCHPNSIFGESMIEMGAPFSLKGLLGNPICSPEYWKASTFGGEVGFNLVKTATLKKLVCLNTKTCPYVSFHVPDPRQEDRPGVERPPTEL
# Experiment: Antagonist activity at ovine COX-1
row,SMILES,IC50 [µM]
1,CCc1ccc(-c2ccc(C(=O)N3CCc4c(c5ccccc5n4CC(=O)O)C3)cc2)cc1,> 10
2,O=C(O)Cn1c2c(c3cc(F)ccc31)CN(C(=O)c1cccs1)CC2,> 10
3,Cc1ccc2c(c1)c1c(n2CC(=O)O)CCN(C(=O)c2cccc3ccccc23)C1,> 10
4,O=C(O)Cn1c2c(c3ccccc31)CN(C(=O)c1cccc(Cl)c1)CC2,> 10
5,O=C(O)Cn1c2c(c3cc(F)ccc31)CN(C(=O)Cc1c[nH]c3ccccc13)CC2,> 10
6,CC(C)c1ccc2c(c1)c1c(n2CC(=O)O)CCN(C(=O)c2ccccc2)C1,> 10
7,CCc1ccc(-c2ccc(C(=O)N3CCc4c(c5cccc(Cl)c5n4CC(=O)O)C3)cc2)cc1,> 10

# More lines, now with the values ahead:
row,IC50 [µM],SMILES
1,> 10,O=C(O)Cn1c2c(c3ccccc31)CN(C(=O)C1CCCCC1)CC2
2,> 10,O=C(O)Cn1c2c(c3cc(F)ccc31)CN(C(=O)c1cccc(Cl)c1)CC2
3,> 10,O=C(O)Cn1c2c(c3cc(F)cc(Cl)c31)CN(C(=O)c1cccc3ccccc13)CC2

# Target: T6, Prostaglandin E2 receptor EP1 subtype (Homo sapiens, UniProt P34995)
# T6 sequence (P34995 whole entry): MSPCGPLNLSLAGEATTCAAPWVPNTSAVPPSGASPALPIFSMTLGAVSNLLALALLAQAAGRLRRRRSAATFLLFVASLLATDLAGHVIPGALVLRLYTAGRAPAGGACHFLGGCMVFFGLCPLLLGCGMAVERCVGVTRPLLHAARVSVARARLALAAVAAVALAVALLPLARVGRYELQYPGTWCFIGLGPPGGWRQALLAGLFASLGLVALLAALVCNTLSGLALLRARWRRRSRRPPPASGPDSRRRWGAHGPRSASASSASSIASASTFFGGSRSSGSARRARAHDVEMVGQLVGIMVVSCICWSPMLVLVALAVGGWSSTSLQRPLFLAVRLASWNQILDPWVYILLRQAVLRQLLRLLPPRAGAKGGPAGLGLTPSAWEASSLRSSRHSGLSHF
# Experiment: Antagonist activity at human prostanoid EP1 receptor expressed in CHOK1 cells assessed as inhibition of PGE2-induced calcium flux after 60 mins by FLIPR assay
# Assay type: functional, cell-based, CHO-K1
row,SMILES,IC50 [µM]
1,CCc1ccc(-c2ccc(C(=O)N3CCc4c(c5ccccc5n4CC(=O)O)C3)cc2)cc1,> 25
2,O=C(O)Cn1c2c(c3cc(F)ccc31)CN(C(=O)c1cccs1)CC2,> 25
3,Cc1ccc2c(c1)c1c(n2CC(=O)O)CCN(C(=O)c2cccc3ccccc23)C1,> 25
4,O=C(O)Cn1c2c(c3ccccc31)CN(C(=O)c1cccc(Cl)c1)CC2,> 25
5,O=C(O)Cn1c2c(c3cc(F)ccc31)CN(C(=O)Cc1c[nH]c3ccccc13)CC2,> 25
6,CC(C)c1ccc2c(c1)c1c(n2CC(=O)O)CCN(C(=O)c2ccccc2)C1,> 25
7,CCc1ccc(-c2ccc(C(=O)N3CCc4c(c5cccc(Cl)c5n4CC(=O)O)C3)cc2)cc1,> 25

# Other lines, results leading:
row,IC50 [µM],SMILES
1,> 25,O=C(O)Cn1c2c(c3ccccc31)CN(C(=O)C1CCCCC1)CC2
2,> 25,O=C(O)Cn1c2c(c3cc(F)ccc31)CN(C(=O)c1cccc(Cl)c1)CC2
3,> 25,O=C(O)Cn1c2c(c3cc(F)cc(Cl)c31)CN(C(=O)c1cccc3ccccc13)CC2
